Laboratory results as given in ChEMBL document CHEMBL1124832, “Functionalized congener approach for the design of novel muscarinic agents. Synthesis and pharmacological evaluation of N-methyl-N-[4-(1-pyrrolidinyl)-2-butynyl] amides” (J Med Chem, 1990).

Tests used:
[1] = target: Muscarinic acetylcholine receptor M3 (Homo sapiens) (UniProt P20309); test: Percent binding affinity at muscarinic acetylcholine receptor M3 from SK-N-SH human neuroblastoma cells in presence of [3H]NMS; format: cell-based
Muscarinic acetylcholine receptor M3 (Homo sapiens), sequence (P20309 whole entry, looked up): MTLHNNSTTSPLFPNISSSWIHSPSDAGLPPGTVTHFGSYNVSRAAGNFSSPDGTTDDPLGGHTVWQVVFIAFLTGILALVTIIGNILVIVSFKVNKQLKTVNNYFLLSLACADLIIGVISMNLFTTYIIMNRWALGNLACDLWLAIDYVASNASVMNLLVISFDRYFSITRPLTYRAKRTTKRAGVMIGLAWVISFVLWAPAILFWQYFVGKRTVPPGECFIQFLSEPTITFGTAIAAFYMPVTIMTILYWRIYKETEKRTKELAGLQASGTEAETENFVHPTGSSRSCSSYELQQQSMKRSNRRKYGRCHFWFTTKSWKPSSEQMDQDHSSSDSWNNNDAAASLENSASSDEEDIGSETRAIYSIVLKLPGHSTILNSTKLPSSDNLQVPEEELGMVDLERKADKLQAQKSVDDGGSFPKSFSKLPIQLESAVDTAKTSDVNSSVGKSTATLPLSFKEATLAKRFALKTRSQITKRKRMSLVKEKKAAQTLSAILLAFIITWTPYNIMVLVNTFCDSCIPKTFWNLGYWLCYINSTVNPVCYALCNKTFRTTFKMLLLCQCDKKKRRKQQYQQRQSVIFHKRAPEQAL
Summary of the method: (§1)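 Crude membranes from confluent cells, lysed in 2 mM Tris-HCl (pH 7.1)/1 mM EDTA, homogenized, spun at 50000 g and stored at -70 °C. Membranes (150-300 µg protein) incubated 90 min at 37 °C with 0.5 nM [3H]NMS and 100 µM compound in DMEM-Hepes, then filtered on GF/B. Nonspecific binding taken with 1 µM atropine. Reported as percent displacement; two or three trials in triplicate.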

[2] = target: T1, Muscarinic acetylcholine receptor M4 (Rattus norvegicus) (UniProt P08485); test: Percent inhibition against muscarinic acetylcholine receptor M4 from NG108-15 cell line; format: cell-based; design: concentration or dose not given beside the values
T1 sequence (whole entry): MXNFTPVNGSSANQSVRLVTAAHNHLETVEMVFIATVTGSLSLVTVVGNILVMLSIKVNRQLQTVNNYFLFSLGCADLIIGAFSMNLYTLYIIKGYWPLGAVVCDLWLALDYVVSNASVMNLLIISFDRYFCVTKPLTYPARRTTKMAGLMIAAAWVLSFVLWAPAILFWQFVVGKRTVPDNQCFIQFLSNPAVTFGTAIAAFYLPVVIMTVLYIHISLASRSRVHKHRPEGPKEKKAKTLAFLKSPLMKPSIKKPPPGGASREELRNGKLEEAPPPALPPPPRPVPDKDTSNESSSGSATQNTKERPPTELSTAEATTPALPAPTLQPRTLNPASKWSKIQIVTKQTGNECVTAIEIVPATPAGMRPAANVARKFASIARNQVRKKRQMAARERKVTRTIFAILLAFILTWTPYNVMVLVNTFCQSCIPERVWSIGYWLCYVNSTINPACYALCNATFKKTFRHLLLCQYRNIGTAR
Summary of the method: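 NG108-15 cells grown to 90% confluence and preincubated 10 min at 37 °C in 1 mM IBMX in DMEM-Hepes. Compound (100 µM final) and PGE1 (5 µM final) were added for 15 min at 37 °C. cAMP was extracted in 0.1 N HCl for 30 min at room temperature, lyophilized and measured by radioimmunoassay. Reported as percent inhibition versus no-compound control; three trials in triplicate.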

[3] = target: Muscarinic acetylcholine receptor M3 (Homo sapiens) (UniProt P20309); test: Percent increase in [3H]myo-inositol at muscarinic acetylcholine receptor M3 from SK-N-SH human neuroblastoma cells; format: cell-based; design: concentration or dose not given beside the values
Summary of the method: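 SK-N-SH cells grown in DMEM with 10% newborn calf serum and plated at 100000 cells/well. After 24 h they were labeled overnight with [3H]-myo-inositol (2 µCi/well). Cells were rinsed and preincubated 5 min at 37 °C in 10 mM LiCl DMEM-Hepes, then exposed to 100 µM final compound for 30 min at 37 °C. Reported as percent increase relative to oxotremorine M (100%); two or three trials in triplicate.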

[4] = target: T1, Muscarinic acetylcholine receptor M4 (Rattus norvegicus); test: Binding affinity at muscarinic acetylcholine receptor M4 from NG108-15 cell line in presence of [3H]-NMS; format: cell-based; summary of the method: as §1
[5] = tested on: SK-N-SH; test: Percent inhibition of stimulation of PI turnover of Oxotremorine M (100 uM) in SK-N-SH cells at 100 uM; format: functional, Homo sapiens
[6] = target: Muscarinic acetylcholine receptor; test: Binding affinity was determined using [3H]-NMS for Muscarinic acetylcholine receptor in SK-N-SH neuroblastoma cells; format: cell-based, Homo sapiens
Summary of the method: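 SK-N-SH crude membranes from hypotonic lysis (2 mM Tris-HCl pH 7.1, 1 mM EDTA), 50000 g pellets. Competition used varied compound concentrations with 1 nM [3H]NMS in DMEM-Hepes, 60 min at 37°C, then GF/B filtration. Atropine defined nonspecific binding. Ki was obtained by Cheng-Prusoff from the [3H]NMS Kd (saturation, 10 min at 37°C). Means ± SEM of three determinations in duplicate.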

`CN(CC#CCN1CCCC1)C(=O)CCCCCNC(=O)OC(C)(C)C` gave an Affinity [1] of 39.1%, an Activity [2] of less than 1% and an Activity [3] of less than 1%. For the same compound, the Affinity [4] was 31.9%.

With `CN(CC#CCN1CCCC1)C(=O)CCCCCN.O=C(O)C(F)(F)F.O=C(O)C(F)(F)F` the Affinity [1] was 55.9%, the Activity [2] was 14.3% and the Activity [3] was less than 1%. The Affinity [4] was 37.9% and the Inhibition [5] was 47%.

Compound `CN(CC#CCN1CCCC1)C(=O)CN` has an Affinity [1] of 17.3%, an Activity [2] of 26.1% and an Activity [3] of less than 1%. It also gave an Affinity [4] of 23.5%.

For `CC(=O)N(C)C(C)C#CCN1CCCC1` (stereo unspecified), the Affinity [1] was 99%, the Ki [6] was 0.33 µM and the Activity [2] was 36%. The Activity [3] was less than 1% and the Affinity [4] was 97%.

`CN(CC#CCN1CCCC1)C(=O)CCC(=O)NCCN` was tested, and the Affinity [1] was 25%, the Activity [2] was less than 1% and the Activity [3] was less than 1%. The Affinity [4] was 14%.

Work on `CN(CC#CCN1CCCC1)C(=O)c1cccc(Cl)c1` yielded an Affinity [1] of 55%, an Activity [2] of less than 1% and an Activity [3] of 4%. For the same compound, the Affinity [4] was 34%.

Work on `CN(CC#CCN1CCCC1)C(=O)CCCNC(=O)CCNC(=O)OC(C)(C)C` yielded an Affinity [1] of 39.2%, an Activity [2] of less than 1% and an Activity [3] of less than 1%. The Affinity [4] was 38.8%.

For `CC(=O)NCCC(=O)N(C)CC#CCN1CCCC1.O=C(O)C(=O)O`, the Affinity [1] was 67.4%, the Activity [2] was 10.2% and the Activity [3] was less than 1%. The Affinity [4] was 67.7% and the Inhibition [5] was 43%.

For `C[N+](C)(C)CC#CCN1CCCC1=O`, the Affinity [1] was 52.1%, the Activity [2] was 64.1% and the Activity [3] was 100%. For the same compound, the Affinity [4] was 96.2%.

In the case of `CN(CC#CCN1CCCC1)C(=O)CCCNC(=O)CN`, the Affinity [1] was 47%, the Activity [2] was less than 1% and the Activity [3] was 7%. It also gave an Affinity [4] of 31%.

With `CN(CC#CCN1CCCC1)C(=O)CCC(=O)O` the Affinity [1] was 6%, the Activity [2] was less than 1% and the Activity [3] was less than 1%. The Affinity [4] was 0%.

With `CC(=O)NCCCC(=O)N(C)CC#CCN1CCCC1` the Affinity [1] was 15.6%, the Activity [2] was 8% and the Activity [3] was 14%. For the same compound, the Affinity [4] was 19.1%.

`CN(CC#CCN1CCCC1)C(=O)CCCNC(=O)CCN` was tested, and the Affinity [1] was 40.5%, the Activity [2] was less than 1% and the Activity [3] was 7%. It also gave an Affinity [4] of 29%.

Work on `CN(CC#CCN1CCCC1)C(=O)CCCCCNC(=O)CN` yielded an Affinity [1] of 65%, an Activity [2] of less than 1% and an Activity [3] of less than 1%. It also gave an Affinity [4] of 57%.

Compound `CN(CC#CCN1CCCC1)C(=O)CCCCCNC(=O)CCN` has an Affinity [1] of 70.5%, an Activity [2] of less than 1% and an Activity [3] of 7%. For the same compound, the Affinity [4] was 56.8%.

With `CN(CC#CCN1CCCC1)C(=O)CCNC(=O)OC(C)(C)C` the Affinity [1] was 45.1%, the Activity [2] was 12.5% and the Activity [3] was less than 1%. It also gave an Affinity [4] of 36.3%.

With `CC(=O)NCCCCCC(=O)N(C)CC#CCN1CCCC1` the Affinity [1] was 17.4%, the Activity [2] was 3% and the Activity [3] was 1%. The Affinity [4] was 22.7%.

In the case of `CC(=O)N(C)CC#CCN1CCCC1`, the Affinity [1] was 88.8%, the Ki [6] was 4.96 µM and the Activity [2] was 63.2%. The Activity [3] was 48% and the Affinity [4] was 79.6%.

For `CN(CC#CCN1CCCC1)C(=O)CCCCCNC(=O)c1ccccc1`, the Affinity [1] was 51.7%, the Activity [2] was less than 1% and the Activity [3] was less than 1%. For the same compound, the Affinity [4] was 52.8%.

Compound `CN(CC#CCN1CCCC1)C(=O)CCCCCNC(=O)CNC(=O)OC(C)(C)C` has an Affinity [1] of 52.6%, an Activity [2] of less than 1% and an Activity [3] of 3%. For the same compound, the Affinity [4] was 52.3%.

`CC(=O)NCCCCCCCC(=O)N(C)CC#CCN1CCCC1` showed an Affinity [1] of 59.1%, an Activity [2] of less than 1% and an Activity [3] of less than 1%. The Affinity [4] was 50.4%.

In the case of `CN(CC#CCN1CCCC1)C(=O)CCCNC(=O)CNC(=O)OC(C)(C)C`, the Affinity [1] was 37.5%, the Activity [2] was less than 1% and the Activity [3] was less than 1%. The Affinity [4] was 24.4%.

For `CN(CC#CCN1CCCC1)C(=O)CCCNC(=O)c1ccccc1`, the Affinity [1] was 30.3%, the Activity [2] was less than 1% and the Activity [3] was less than 1%. The Affinity [4] was 27.7%.

With `COC(=O)CCC(=O)N(C)CC#CCN1CCCC1` the Affinity [1] was 28%, the Activity [2] was less than 1% and the Activity [3] was less than 1%. The Affinity [4] was 7%.

For `CN(CC#CCN1CCCC1)C(=O)CCCCN.O=C(O)C(F)(F)F.O=C(O)C(F)(F)F`, the Affinity [1] was 34.4%, the Activity [2] was 15.8% and the Activity [3] was less than 1%. For the same compound, the Affinity [4] was 22.4% and the Inhibition [5] was 44%.

Compound `CC(=O)NCC(=O)N(C)CC#CCN1CCCC1` has an Affinity [1] of 12.5%, an Activity [2] of 14.1% and an Activity [3] of 8%. For the same compound, the Affinity [4] was 24%.

Work on `CN(CC#CCN1CCCC1)C(=O)CCCCCNC(=O)CCNC(=O)OC(C)(C)C` yielded an Affinity [1] of 59.1%, an Activity [2] of less than 1% and an Activity [3] of less than 1%. It also gave an Affinity [4] of 57.3%.

`CN(CC#CCN1CCCC1)C(=O)CCCN` was tested, and the Affinity [1] was 20%, the Activity [2] was 3.7% and the Activity [3] was less than 1%. It also gave an Affinity [4] of 12.1%.

Compound `CC(=O)NCCCCCCC(=O)N(C)CC#CCN1CCCC1` has an Affinity [1] of 24.6%, an Activity [2] of 6.9% and an Activity [3] of 1%. The Affinity [4] was 20.4%.

Work on `CN(CC#CCN1CCCC1)C(=O)CCN.O=C(O)C(F)(F)F.O=C(O)C(F)(F)F` yielded an Affinity [1] of 18.1%, an Activity [2] of 20.8% and an Activity [3] of less than 1%. For the same compound, the Affinity [4] was 15.1% and the Inhibition [5] was 20%.

With `CC(=O)NCCCCC(=O)N(C)CC#CCN1CCCC1` the Affinity [1] was 29.4%, the Activity [2] was 5.2% and the Activity [3] was less than 1%. The Affinity [4] was 17.9%.

Work on `CN(CC#CCN1CCCC1)C(=O)CCCCCCCN.O=C(O)C(F)(F)F.O=C(O)C(F)(F)F` yielded an Affinity [1] of 93.7%, a Ki [6] of 1.4 µM and an Activity [2] of less than 1%. The Activity [3] was less than 1% and the Affinity [4] was 92.3%.

`CN(CC#CCN1CCCC1)C(=O)CCCCNC(=O)OC(C)(C)C` gave an Affinity [1] of 32.1%, an Activity [2] of 0.5% and an Activity [3] of 1%. For the same compound, the Affinity [4] was 26.7%.

In the case of `CN(CC#CCN1CCCC1)C(=O)CCCCCCNC(=O)OC(C)(C)C.O=C(O)C(=O)O`, the Affinity [1] was 81.4%, the Ki [6] was 10.9 µM and the Activity [2] was less than 1%. It also gave an Activity [3] of less than 1% and an Affinity [4] of 77.9%.

`CN(CC#CCN1CCCC1)C(=O)c1ccccc1` gave an Affinity [1] of 40%, an Activity [2] of less than 1% and an Activity [3] of 8%. The Affinity [4] was 25%.

`CN(CC#CCN1CCCC1)C(=O)CCCCCCCNC(=O)OC(C)(C)C.O=C(O)C(=O)O` was tested, and the Affinity [1] was 92.1%, the Ki [6] was 4.9 µM and the Activity [2] was less than 1%. For the same compound, the Activity [3] was less than 1% and the Affinity [4] was 89%.

In the case of `CN(CC#CCN1CCCC1)C(=O)CCCCCCN.O=C(O)C(F)(F)F.O=C(O)C(F)(F)F`, the Affinity [1] was 81.9%, the Ki [6] was 6.7 µM and the Activity [2] was 3%. The Activity [3] was less than 1% and the Affinity [4] was 72.1%.

`CN(CC#CCN1CCCC1)C(=O)CNC(=O)OC(C)(C)C` gave an Affinity [1] of 40%, an Activity [2] of 7% and an Activity [3] of less than 1%. For the same compound, the Affinity [4] was 32.6%.

`CN(CC#CCN1CCCC1)C(=O)CCCNC(=O)OC(C)(C)C` gave an Affinity [1] of 32.1%, an Activity [2] of 3.5% and an Activity [3] of less than 1%. For the same compound, the Affinity [4] was 24.4%.
